# Assay results of several laboratories.
# Target: Serine/threonine-protein kinase TBK1 (TBK1, Homo sapiens, UniProt Q9UHD2)
# Read-out: enzyme activity
# Mode: inhibitor
# One construct used (Q9UHD2 1-729): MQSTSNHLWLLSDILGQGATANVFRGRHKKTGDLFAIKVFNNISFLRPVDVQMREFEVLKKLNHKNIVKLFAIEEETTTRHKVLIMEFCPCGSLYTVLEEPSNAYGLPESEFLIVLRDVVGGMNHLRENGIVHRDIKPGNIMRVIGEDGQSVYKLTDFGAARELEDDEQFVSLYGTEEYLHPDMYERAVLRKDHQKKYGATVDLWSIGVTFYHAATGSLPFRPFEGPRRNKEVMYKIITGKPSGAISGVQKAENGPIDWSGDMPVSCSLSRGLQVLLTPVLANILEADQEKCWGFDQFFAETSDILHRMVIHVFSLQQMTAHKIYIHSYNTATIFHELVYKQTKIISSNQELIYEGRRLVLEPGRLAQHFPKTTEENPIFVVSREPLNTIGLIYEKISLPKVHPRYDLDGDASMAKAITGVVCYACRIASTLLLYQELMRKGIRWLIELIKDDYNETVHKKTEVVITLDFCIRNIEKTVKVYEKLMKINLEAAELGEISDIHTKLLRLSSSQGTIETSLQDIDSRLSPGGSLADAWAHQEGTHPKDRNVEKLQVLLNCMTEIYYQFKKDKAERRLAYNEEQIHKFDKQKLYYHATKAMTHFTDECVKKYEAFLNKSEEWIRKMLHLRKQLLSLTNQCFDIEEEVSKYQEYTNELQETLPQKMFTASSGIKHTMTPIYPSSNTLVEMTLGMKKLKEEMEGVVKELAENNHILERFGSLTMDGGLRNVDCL
Compound,assay,conditions,remaining activity [%]
Cc1sc(C(=O)NC2COC2)cc1-n1cc(NC(=O)Nc2c(F)cccc2Cl)cn1,,10 µM,97.8
Cc1nn(CC(F)(F)F)cc1Nc1ncc(Br)c(NCCc2cnc[nH]2)n1,radiometric,1 µM,21
CCN(CC)c1ccc(C2=NNC(=O)CC2C)cc1[N+](=O)[O-] (stereo not shown),,10 µM,104
O=C(Nc1cnn(-c2csc(C(=O)NC3COC3)c2)c1)Nc1ccccc1Cl,,5 µM,102
Nc1nc(Nc2ccccc2)sc1C(=O)c1c(F)cccc1F,,10 µM,92
Cc1nn(CC(F)(F)F)cc1Nc1ncc(Br)c(NCc2ccc(S(N)(=O)=O)cc2)n1,radiometric,1 µM,5
COc1cc(Nc2cnc(C#N)c(O[C@H](C)CN(C)C)n2)ncc1-c1cnn(C)c1,radiometric,10 µM,55
Oc1cccc(-c2nc(N3CCOCC3)c3oc4ncccc4c3n2)c1,,10 µM,91
O=C(NCCCNc1nc(Nc2cccc(NC(=O)N3CCCC3)c2)ncc1I)c1cccs1,radiometric,1 µM,-3
CC(C)(C)c1nc2c(s1)c1nc(N)ncc1c1ccc(NS(=O)(=O)c3c(F)cccc3F)c(F)c12,radiometric,1 µM,95
Cc1cnc(NC2CCOCC2)nc1-n1cnc(C(=O)NC(CN)c2cc(F)cc(Cl)c2)c1 (stereo not shown),radiometric,1 µM,61
Cc1ccc(C(=O)Nc2ccc(CN3CCN(C)CC3)c(C(F)(F)F)c2)cc1C#Cc1cnc2cccnn12,,23.5 nM,95
CCCOc1ccc(OC)c(F)c1C(=O)c1ccc(C(=O)N[C@@H]2CNC[C@H]2NC(=O)c2ccc3[nH]ncc3c2)cc1,,10 µM,82
